{"data": "Measurements from different studies", "read-out": "cell growth or viability", "note": "Compare with care: the assays were run in different laboratories."}
{"SMILES": "COc1cc([C@@H]2c3cc4c(cc3[C@@H](O[C@@H]3O[C@@H]5CO[C@@H](c6cccs6)O[C@H]5[C@H](O)[C@H]3O)[C@H]3COC(=O)[C@H]23)OCO4)cc(OC)c1O", "cell line": "GISTT1", "assay": "resazurin", "setting": "72 h", "IC50 [µM]": "> 1"}
{"SMILES": "COc1ccc2c(c1)C(=O)CCc1ccccc1C(=O)N2", "cell line": "L6", "IC50 [µM]": 47}
{"SMILES": "O=c1ncccn1[C@@H]1O[C@H](CO)[C@@H](O)[C@H]1O", "cell line": "MEC1", "setting": "48 h", "IC50 [µM]": 195}
{"SMILES": "Cc1ccc(-c2cc(COCc3ccc(C(C)C)cc3)c3cccnc3c2O)cc1", "cell line": "MDA-MB-453", "assay": "MTS", "setting": "72 h", "IC50 [µM]": 0.9}
{"SMILES": "Nc1nc(F)nc2c1ncn2[C@@H]1O[C@H](COP(=O)(O)O)[C@@H](O)[C@@H]1O", "cell line": "GISTT1", "assay": "resazurin", "setting": "72 h", "IC50 [µM]": "> 1"}
{"SMILES": "CCN1C(=O)N(c2c(F)c(OC)cc(OC)c2F)Cc2cnc3[nH]c(CN4CCOCC4)cc3c21", "cell line": "MDA-MB-453", "assay": "ATP luminescence", "setting": "96 h", "IC50 [µM]": 0.0764}
{"SMILES": "COc1ccccc1C(=O)c1cc2c(-c3ccccc3)c(OC)ccc2o1", "cell line": "L1210", "setting": "48 h", "IC50 [µM]": "> 50"}
{"SMILES": "CC(=O)[C@]1(O)Cc2c(O)c3c(c(O)c2[C@@H](O[C@H]2C[C@H](N)[C@H](O)[C@H](C)O2)C1)C(=O)c1ccccc1C3=O", "cell line": "GISTT1", "assay": "resazurin", "setting": "72 h", "IC50 [µM]": 0.1}
{"SMILES": "O=C1C(=Cc2ccccc2)CN(C(=O)c2ccc(C(=O)N3CC(=Cc4ccccc4)C(=O)C(=Cc4ccccc4)C3)cc2)CC1=Cc1ccccc1", "cell line": "L1210", "IC50 [µM]": "> 500"}
{"SMILES": "COc1cc(OC)cc(C(=O)c2cc3c(-c4ccccc4)c(OC)ccc3o2)c1", "cell line": "L1210", "setting": "48 h", "IC50 [µM]": "> 50"}
{"SMILES": "O=C1Nc2ccccc2C(=O)CCc2cc(O)ccc21", "cell line": "L6", "IC50 [µM]": 84}
{"SMILES": "CC(C)[C@H](N)c1nc2cc(-c3ccnc(Cl)c3)sc2c(=O)[nH]1", "cell line": "COLO 205", "assay": "MTT", "IC50 [µM]": 1.6}
{"SMILES": "COc1ccc(C(=O)c2cc3c(-c4ccccc4)c(OC)ccc3o2)cc1", "cell line": "L1210", "setting": "48 h", "IC50 [µM]": 2.8}
{"SMILES": "O=C1Nc2ccc(S(F)(F)(F)(F)F)cc2C(=O)CCc2ccccc21", "cell line": "L6", "IC50 [µM]": 2.8}
{"SMILES": "O=C1c2c(O)ccc(O)c2C(=O)c2c(NCCNCCO)ccc(NCCNCCO)c21", "cell line": "GISTT1", "assay": "resazurin", "setting": "72 h", "IC50 [µM]": 0.42}
{"SMILES": "O=C1Nc2ccccc2C(=O)CCCc2ccccc21", "cell line": "L6", "IC50 [µM]": 130}
{"SMILES": "CC(C)C[C@H](NC(=O)[C@H](Cc1ccccc1)NC(=O)c1cnccn1)B(O)O", "cell line": "NCI-H1838", "assay": "ATP luminescence", "IC50 [µM]": 0.053}
{"SMILES": "CC(C)C[C@H](NC(=O)[C@H](Cc1ccccc1)NC(=O)c1cnccn1)B(O)O", "cell line": "GISTT1", "assay": "resazurin", "setting": "72 h", "IC50 [µM]": "< 0.07"}
{"SMILES": "O=c1c(O)c(-c2ccc(O)c(O)c2)oc2cc(O)cc(O)c12", "cell line": "SCaBER", "assay": "ATP luminescence", "setting": "72 h", "IC50 [µM]": 24.2}
{"SMILES": "COc1c2ccoc2c(OCC=C(C)C)c2oc(=O)ccc12", "cell line": "COLO 205", "assay": "MTT", "setting": "72 h", "IC50 [µM]": "> 100"}
{"SMILES": "CC(C)[C@H](N)c1nc2cc(-c3cn[nH]n3)sc2c(=O)[nH]1", "cell line": "COLO 205", "assay": "MTT", "IC50 [µM]": 3.79}
{"SMILES": "COc1ccc(/C=C\\c2cc(OC)c(OC)c(OC)c2)cc1O", "cell line": "L1210", "setting": "48 h", "IC50 [µM]": 0.0032}
{"SMILES": "CC(C)=CCC/C(C)=C/COc1ccc2ccc(=O)oc2c1", "cell line": "COLO 205", "assay": "MTT", "setting": "24 h", "IC50 [µM]": 55.1}
{"SMILES": "O=C1CCc2ccccc2CC(=O)c2ccccc2N1", "cell line": "L6", "IC50 [µM]": "> 380"}
{"SMILES": "COc1cc(NS(C)(=O)=O)ccc1Nc1c2ccccc2nc2ccccc12", "cell line": "GISTT1", "assay": "resazurin", "setting": "72 h", "IC50 [µM]": 0.31}
{"SMILES": "O=C1Nc2ccccc2C(=O)CCc2cc(F)ccc21", "cell line": "L6", "IC50 [µM]": 96}
{"SMILES": "COc1cc(-c2oc3cc(O)cc(O)c3c(=O)c2O)ccc1O", "cell line": "SCaBER", "assay": "ATP luminescence", "setting": "72 h", "IC50 [µM]": 43.2}
{"SMILES": "COc1cc(N(C)CCN(C)C)c(NC(=O)/C=C/C(C)C)cc1Nc1nc(N2CCc3sccc3C2)c2sccc2n1", "cell line": "NCI-H460", "assay": "MTT", "IC50 [µM]": "> 50"}
{"SMILES": "O=C1Nc2ccc(C(F)(F)F)cc2C(=O)CCc2ccccc21", "cell line": "L6", "IC50 [µM]": 9}
{"SMILES": "CC(C)[C@@H](N)c1nc2cc(-c3ccncc3F)sc2c(=O)[nH]1", "cell line": "COLO 205", "assay": "MTT", "IC50 [µM]": 1.19}
{"SMILES": "C#C[C@]1(CO)O[C@@H](n2cnc3c(N)nc(F)nc32)C[C@@H]1O", "cell line": "MDCK-II", "assay": "MTT", "setting": "48 h", "IC50 [µM]": 377}
{"SMILES": "COc1ccc2oc(C(=O)c3ccccc3)cc2c1-c1ccccc1", "cell line": "L1210", "setting": "48 h", "IC50 [µM]": "> 50"}
{"SMILES": "N[C@@H](CC(=O)N1CCN(C(c2ccc(F)cc2)c2ccc(F)cc2)CC1)C(=O)N1Cc2ccccc2C1", "cell line": "RS4-11", "assay": "ATP luminescence", "setting": "24 h", "IC50 [µM]": 28.3}
{"SMILES": "COC(=O)Nc1nc2ccc(C(=O)c3ccccc3)cc2[nH]1", "cell line": "GISTT1", "assay": "resazurin", "setting": "72 h", "IC50 [µM]": 0.81}
{"SMILES": "CCC(=O)Nc1cc(Nc2nc(Nc3cnn(C)c3)c3sccc3n2)c(OC)cc1N(C)CCN(C)C", "cell line": "NCI-H460", "assay": "MTT", "IC50 [µM]": "> 50"}
{"SMILES": "C#C[C@]1(O)CC[C@H]2[C@@H]3CCC4=Cc5oncc5C[C@]4(C)[C@H]3CC[C@@]21C", "cell line": "GISTT1", "assay": "resazurin", "setting": "72 h", "IC50 [µM]": "> 1"}
{"SMILES": "COc1ccc(C(=O)c2cc3c(-c4ccccc4)c(O)ccc3o2)cc1", "cell line": "L1210", "setting": "48 h", "IC50 [µM]": 1.3}
{"SMILES": "O=C1Nc2ccc(F)cc2C(=O)CCc2ccccc21", "cell line": "L6", "IC50 [µM]": 110}
